This is an account of results in ChEMBL document CHEMBL4513216, “Probing the Open Global Health Chemical Diversity Library for Multistage-Active Starting Points for Next-Generation Antimalarials” (ACS Infect Dis, 2020).

Molecules are shown by their SMILES.

A short description of the data set: Toxicity liver stage against HepG2, at 10uM. As to conditions: human, HepG2-A16-CD81EGFP cells; read-out: INHIBITION
The format is cell-based. Also noted: test concentration 10 uM, cell line HepG2-A16-CD81EGFP. Put shortly: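 Uninfected HepG2-A16-CD81EGFP cells, 3 × 10^3 per well, 1536-well, plated on prespotted compound at 10 μM final, parasite-free screening media added to match infected plates; puromycin 10 μM positive, DMSO 0.5% negative; run in parallel with 48 h PbLuc assay at 37 °C, 5% CO2; viability by CellTiter-Glo luminescence, normalized to controls.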
For the compound `Cn1nc(-c2ccccc2)c(Br)c1C(=O)O`, the cytotoxicity at 10 µM was -48.3%.

Turning to `Cc1n[nH]c2c1C(c1cccnc1)SCC(=O)N2` (centres undefined), the cytotoxicity at 10 µM was -7.46%.

For `COc1ccc(N2CCN(C(=O)COc3nccc(C)n3)CC2)cc1`, the cytotoxicity at 10 µM is -6.16%.

Turning to `COC(CNC(=O)C1CCN(S(C)(=O)=O)CC1)c1ccc(C)s1` (centres undefined), the cytotoxicity at 10 µM was -0.0506%.

`CC1(C)OCC(CNC(=O)c2cnn(-c3cc(Cl)ccc3Cl)c2N)O1` (centres undefined): the cytotoxicity at 10 µM was determined as 2.84%.

Take `Cc1nc2[nH]cnc(NCCN3CCOCC3)c-2n1`: the cytotoxicity at 10 µM is 3.22%.

Regarding `Cc1cc(C)nc(C2CCN(c3ccncn3)C2)n1` (centres undefined), the cytotoxicity at 10 µM is -0.419%.

In the case of `CC(=O)Nc1nc(C2CCN(C(=O)C3CCC3)CC2)cs1`, the cytotoxicity at 10 µM is -2.36%.

With `COCC(=O)N1CCCC(c2cccc(-n3ccnc3)n2)C1` (centres undefined), the cytotoxicity at 10 µM is -9.69%.

For the compound `OC1(Cn2ccc3ccncc32)CCN(Cc2ccccn2)CC1`, the cytotoxicity at 10 µM came to 2.42%.

As to `CN1CCN(C(=O)CCC(=O)c2cccs2)Cc2ccccc21`, the cytotoxicity at 10 µM is -57.8%.

For the compound `COc1c(C(=O)NC(C)CC(=O)c2cccs2)c(C)nn1C` (centres undefined), the cytotoxicity at 10 µM was -10.1%.

As for `Cc1csc(CCNC(=O)N2CCC(C(N)=O)CC2)n1`, the cytotoxicity at 10 µM was -2.71%.

For `CC1CCCN(C(=O)c2ccc(N(C)Cc3cnn(C)c3)nc2)C1` (centres undefined), the cytotoxicity at 10 µM was determined as 2.22%.

Take `CSCCc1ccc(NC(=O)NC(C)Cn2cncn2)cc1` (centres undefined): the cytotoxicity at 10 µM was 2.56%.

On to `Cc1c(Br)cccc1S(=O)(=O)NCc1ccnn1C`, for which the cytotoxicity at 10 µM amounted to 43%.

For `CC(NC(=O)Cc1ccon1)c1ccc(OCC2CC2)c(F)c1` (centres undefined), the cytotoxicity at 10 µM stood at 5.47%.

`O=C(NCCc1nnc2n1CCC2)NCC1(c2ccccc2)CC1`: the cytotoxicity at 10 µM was -7.35%.

`CC(C)c1ncncc1C(=O)NCCN1CCCCC1C` (centres undefined): the cytotoxicity at 10 µM is -6.06%.

On to `CSCC(CCO)NC(=O)Nc1ccc(C)cc1Br` (centres undefined), for which the cytotoxicity at 10 µM was -11.8%.

`CNc1cc(N2CCCC2CNCc2cccs2)ncn1` (centres undefined): the cytotoxicity at 10 µM was -12.3%.

Take `CCN(CC)Cc1ccc(C(=O)NC2CCc3cc(Br)ccc32)o1` (centres undefined): the cytotoxicity at 10 µM is -3.3%.

Consider `CN(C)S(=O)(=O)c1ccc2c(c1)N(Cc1nccn1C)CC2`, for which the cytotoxicity at 10 µM is -3.42%.

`COc1ccccc1-c1cc(NC(=O)CCC2CCCO2)[nH]n1` (centres undefined): the cytotoxicity at 10 µM is -0.394%.

With `CCn1nc2c(cc1=O)CN(Cc1ccc(-n3cccn3)cc1)CC2`, the cytotoxicity at 10 µM was -134%.

Take `Cc1cc(C)n(-c2ccc(C(C)NS(N)(=O)=O)cc2)n1` (centres undefined): the cytotoxicity at 10 µM was -7.76%.

As to `Cc1ccc(C)c(CS(=O)(=O)CC(=O)Nc2ccc(F)cc2F)c1`, the cytotoxicity at 10 µM was found to be 3.28%.

Consider `COc1cc(OC)c(CNC(=O)NCC(=O)N(C)C)c(OC)c1`, for which the cytotoxicity at 10 µM was 3.27%.

Regarding `CCOC(C)c1noc(CN(C)C(=O)C2C(C)(C)C2(C)C)n1` (centres undefined), the cytotoxicity at 10 µM amounted to 9.5%.

For the compound `CC(C)COC(C)C(=O)NCCNC(=O)C(C)C` (centres undefined), the cytotoxicity at 10 µM is -15.2%.

With `Cc1cc(C)n(Cc2ccc(C(=O)NCCN3CCOCC3)cc2)n1`, the cytotoxicity at 10 µM is -14.8%.

As for `CCc1nnc2n1CCN(C(=O)c1cnc3ccccc3n1)C2`, the cytotoxicity at 10 µM was -7.7%.

For `COCCN1CC[C@@H]2OC[C@H](C(=O)N(C)Cc3ccccn3)C[C@@H]2C1`, the cytotoxicity at 10 µM was -98.5%.

On to `O=C1CO[C@@H]2CNC[C@H]2N1CC1CC1`, for which the cytotoxicity at 10 µM was -95.7%.

As to `Cc1ncsc1CN1C[C@@H]2CN(S(C)(=O)=O)CCO[C@@H]2C1`, the cytotoxicity at 10 µM is -105%.

With `Cn1cc(CN2C[C@@H]3CCC[C@@H](OCc4cccnc4)[C@@H]3C2)cn1`, the cytotoxicity at 10 µM was -107%.

Consider `CS(=O)(=O)N1C[C@@H](NC(=O)c2ccno2)[C@@H]2OCCC[C@@H]21`, for which the cytotoxicity at 10 µM is -108%.

For the compound `CN(C)Cc1cnc2n1CCN(C(=O)C1CC=CC1)CC2`, the cytotoxicity at 10 µM is -81.3%.

Take `Cc1ccc2c(c1)C1(CCN(C(N)=O)CC1)CN2C(=O)N(C)C`: the cytotoxicity at 10 µM is -79.1%.

Take `COCCNC(=O)c1cc2c(c3ccccc3n2C)n1C(=O)N(C)C`: the cytotoxicity at 10 µM is -72.6%.

Turning to `Cc1cc(C(=O)N2CC[C@@H]3CN(S(C)(=O)=O)CCO[C@@H]3C2)c(C)o1`, the cytotoxicity at 10 µM worked out at 3.52%.

Turning to `CS(=O)(=O)N1CCC2(CC1)CC(CC(=O)NC1CC1)c1ccccc12` (centres undefined), the cytotoxicity at 10 µM was -0.105%.

`Cc1[nH]c2ccccc2c1-c1ccnc(N[C@@H](CO)C(C)C)n1`: the cytotoxicity at 10 µM is -4.19%.

`CCN(Cc1nc(COC)no1)Cc1ccccc1OCC(=O)O`: the cytotoxicity at 10 µM is -51.6%.

Regarding `OC1(CN2CCC(Oc3cccc(C(F)(F)F)c3)CC2)CNCCOC1` (centres undefined), the cytotoxicity at 10 µM was -5.43%.

For `Cc1ccnc(CC(C)N(C)c2cc(C3CCNCC3)nc(C)n2)c1` (centres undefined), the cytotoxicity at 10 µM was -46.2%.

On to `Cc1ccc(CN2C[C@H]3C(=O)N(CC4CC4)C[C@@]3(C(=O)O)C2)c(F)c1F`, for which the cytotoxicity at 10 µM is 7.47%.

In the case of `CCc1nc(NC(=O)NCCc2scnc2C)nn1C`, the cytotoxicity at 10 µM was determined as 0.102%.

As for `C[C@@H]1CC[C@@H](C)N1C(=O)c1cc(COc2ccccc2)[nH]n1`, the cytotoxicity at 10 µM was determined as 4.82%.

Consider `CC(C)N1CCC(CC(=O)NC(C(=O)O)c2cccc(F)c2)CC1` (centres undefined), for which the cytotoxicity at 10 µM is -0.114%.

`c1ccc(CCN2CCN(C3CCOC4(CCOCC4)C3)CC2)cc1` (centres undefined): the cytotoxicity at 10 µM is -3.79%.

As to `CCN(CCN1CCOCC1)C(=O)c1cccnc1`, the cytotoxicity at 10 µM is 7.42%.

As to `Cc1cc(NCCNc2cccnc2)nc(N)n1`, the cytotoxicity at 10 µM was -5.86%.

As to `COc1ccc(CN2CCN(C(=O)N(C)C)[C@@H]3CS(=O)(=O)C[C@@H]32)cc1F`, the cytotoxicity at 10 µM is 1.24%.

For `CC(C)(N)C(=O)N1CCCC(C(=O)c2ccc(C(C)(C)C)cc2)C1` (centres undefined), the cytotoxicity at 10 µM was -1.1%.

`CCc1ccc(C(=O)N2CCC(O)(CN3CCOCC3)C(C)(C)C2)[nH]1` (centres undefined): the cytotoxicity at 10 µM was 0.542%.

Consider `COCCOC(=O)N1CCn2nc(CN(C)Cc3nccs3)cc2C1`, for which the cytotoxicity at 10 µM came to 1.32%.

`Cc1cc(-c2nn(C)c(Cl)c2CN2CC[C@H](CO)[C@@H](O)C2)no1`: the cytotoxicity at 10 µM was found to be 2.45%.

For `C=Cc1ccc(C(=O)N2CCCC(Nc3ccc(F)c(F)c3)C2)cc1` (centres undefined), the cytotoxicity at 10 µM was -9.03%.

As for `Cc1ccn2cc(C(=O)N3CCCC(Cn4cc(CO)nn4)C3)nc2c1` (centres undefined), the cytotoxicity at 10 µM stood at 2.41%.

Take `CC(C)CCn1c(=O)n(CCn2cccc2)c2cc(C(=O)O)cnc21`: the cytotoxicity at 10 µM is -2.95%.

On to `Cc1ccc(CN2CCN(Cc3ccncc3)[C@@H]3CS(=O)(=O)C[C@@H]32)cc1`, for which the cytotoxicity at 10 µM came to 6.86%.

Turning to `N[C@@H]1c2ccccc2C2(CCN(C(=O)c3ccc(Cl)cn3)CC2)[C@H]1O`, the cytotoxicity at 10 µM was -2.21%.

For the compound `Cc1[nH]c2c(C)ccc(C)c2c1CC(=O)NCCCNc1cccnc1`, the cytotoxicity at 10 µM worked out at 0.0773%.

`CCN(CC)S(=O)(=O)N1CCCC(c2ccc(C(=O)O)cc2)C1` (centres undefined): the cytotoxicity at 10 µM is -7.27%.

As to `CN(C)S(=O)(=O)N1CCC2(CCCN(Cc3ccc(F)cc3)C2=O)C1` (centres undefined), the cytotoxicity at 10 µM is -9.67%.

Take `CC(C)NS(=O)(=O)c1cc(C(=O)O)cc(-c2ccccc2CN(C)C)c1`: the cytotoxicity at 10 µM was 6.41%.

Consider `CC(CN1CCCC1)C(=O)N1CCC(c2nccn2CC2CC2)CC1` (centres undefined), for which the cytotoxicity at 10 µM was -26.3%.

Regarding `Cc1cc2cc(C(=O)N[C@@H]3CC[C@@H](N4CCOCC4)[C@@H]3O)ccc2o1`, the cytotoxicity at 10 µM was -1.85%.

As to `O=C1NCC2(CCCN(Cc3ccccc3F)C2)Oc2ccccc21` (centres undefined), the cytotoxicity at 10 µM worked out at 6.12%.

With `CN(Cc1ccccn1)C(=O)c1nc(S(C)(=O)=O)n2ccccc12`, the cytotoxicity at 10 µM was -8.01%.

Consider `CCn1ccnc1CN1CCN(C(C)C(=O)NC2CCCC2)CC1` (centres undefined), for which the cytotoxicity at 10 µM was -4.86%.

With `Fc1cccc(CN2CCN(Cc3cscn3)CC2)c1`, the cytotoxicity at 10 µM was -0.612%.

As for `CN1CCN(c2cc(N3CCCC3CO)ncn2)Cc2ccccc21` (centres undefined), the cytotoxicity at 10 µM is -5.22%.

`CCc1ncc2c(n1)CN(Cc1nc(-c3ccsc3)oc1C)CC2`: the cytotoxicity at 10 µM was -8.6%.

Take `O=C(Nc1cccc(CNCc2cccs2)c1)C1CCCC1`: the cytotoxicity at 10 µM is -4.59%.

Consider `Cn1ccnc1CN1CCN(c2ccc(C#N)cn2)CC1`, for which the cytotoxicity at 10 µM was -4.2%.

`CCCOc1cccc(CNC(=O)CN2CCN(C)CC2C)c1` (centres undefined): the cytotoxicity at 10 µM was -7.57%.

On to `Cn1cnc(S(=O)(=O)NCCN2CCCCCC2=O)c1Cl`, for which the cytotoxicity at 10 µM is -14.2%.

As to `CC(C)C(C(=O)N1CCC(N(C)c2cccnn2)CC1)n1cncn1` (centres undefined), the cytotoxicity at 10 µM was -7.44%.

For the compound `CCN1CCC(CNC(=O)C2(c3cccc(C)c3)CC2)C1` (centres undefined), the cytotoxicity at 10 µM stood at 1.42%.

Take `Cc1cnn(C2CCCN(C(=O)C3=NN(C)C(=O)CC3)C2)c1` (centres undefined): the cytotoxicity at 10 µM was -3.71%.

For `O=C(c1cccc2cccnc12)N1CCCN(c2cccnn2)CC1`, the cytotoxicity at 10 µM was -3.2%.

On to `Cc1ccc(CN(Cc2ccccn2)C2CC(C)(C)NC(C)(C)C2)s1`, for which the cytotoxicity at 10 µM was 2.7%.

Regarding `O=C(NCc1ccco1)[C@@H]1CCO[C@@H]2CCN(c3ncccn3)C[C@@H]21`, the cytotoxicity at 10 µM was -68.3%.

As to `CCN1C[C@H]2C3(CCN(C(C)=O)CC3)CC[C@@]2(C(=O)N(C)C)C1`, the cytotoxicity at 10 µM is -104%.

Take `CC(C)CNC(=O)[C@H]1CCS(=O)(=O)[C@@H]2CN(Cc3cccc(Cl)c3)C[C@H]12`: the cytotoxicity at 10 µM was -7.06%.

On to `c1ncn(Cc2cnc3n2CCN(Cc2ccsc2)CC3)n1`, for which the cytotoxicity at 10 µM is 6.2%.

`Brc1ccc(CNCc2nnc3n2CCC3)s1`: the cytotoxicity at 10 µM is -4.2%.

Consider `CCO[C@@H]1CCN(C(=O)c2ccc[nH]2)[C@@H]1Cc1cccnc1`, for which the cytotoxicity at 10 µM is -80.2%.

For `O=C1CCC2(CCCN(Cc3nccs3)C2)N1CC1CC1` (centres undefined), the cytotoxicity at 10 µM was -68.4%.

Turning to `O=C1COC2(CCN(CC3CC3)CC2)CN1c1ccccc1`, the cytotoxicity at 10 µM was -14.6%.

On to `O=C(C1CC1)N1CCOC2(CCNCC2)C1`, for which the cytotoxicity at 10 µM was -112%.

Consider `Cc1ccc(C(=O)N2CCC3(CCCN(c4ncc(F)cn4)C3)C2)cn1` (centres undefined), for which the cytotoxicity at 10 µM was -106%.
